Calls of active or inactive are those of the source. The rule behind the calls is not given here.
Assays:
DU-145 = test: Antiproliferative activity against AR-negative human DU-145 cells assessed as reduction in cell viability incubated for 72 hrs by cell-titer glo assay; type: functional, cell-based; settings: DU-145, 72 h
PC-3 = test: Antiproliferative activity against AR-negative human PC-3 cells assessed as reduction in cell viability incubated for 96 hrs by cell-titer glo assay; type: functional, cell-based; settings: PC-3, 96 h
Hs-578T = test: Antiproliferative activity against human Hs-578T cells assessed as reduction in cell viability incubated for 72 hrs by cell-titer glo assay; type: functional, cell-based
MV4-11 = test: Antiproliferative activity against human MV4-11 cells assessed as reduction in cell viability incubated for 120 hrs by cell-titer glo assay; type: functional, cell-based; settings: MV4-11, 120 h
HT-29 = test: Antiproliferative activity against human HT-29 cells assessed as reduction in cell viability incubated for 120 hrs by cell-titer glo assay; type: functional, cell-based; settings: HT-29, 120 h
A549 = test: Antiproliferative activity against human A549 cells assessed as reduction in cell viability incubated for 72 hrs by cell-titer glo assay; type: functional, cell-based; settings: A549, 72 h
HFL1 = test: Cytotoxicity against human HFL1 cells assessed as reduction in cell viability incubated for 72 hrs by cell-titer glo assay; type: cell-based; settings: HFL1, 72 h
LNCaP C4-2B [1] = test: Inhibition of colony formation in human LNCaP C4-2B cells incubated for 14 days by crystal violet staining based assay; type: functional, cell-based; settings: dose 0.5-2 µM, time 14.0 day
How it was run: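 C4-2B cells cultured with vehicle (DMSO) or compound at 0.5, 1.0 or 2.0 μM for 14 days, then colonies stained and counted against vehicle.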

CWR22R = test: Inhibition of colony formation in human 22Rv1 cells incubated for 14 days by crystal violet staining based assay; type: functional, cell-based; settings: dose 0.5-2 µM, time 14.0 day
How it was run: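 22Rv1 cells cultured with vehicle (DMSO) or compound at 0.5, 1.0 or 2.0 µM for 14 days, then stained and colonies assessed.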

VCaP [2] = test: Inhibition of BET bromodomain in human VCaP cells assessed as suppression of KLK2 mRNA expression at 5 uM incubated for 48 hrs by SYBR green dye based qRT-PCR analysis; type: cell-based
How it was run: (§1)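 LNCaP or VCaP cells exposed to vehicle (DMSO) or compound at 5 µM for 48 h; mRNA levels measured by qRT-PCR; mean ± s.e.m., n = 3; two-tailed Student's t-test.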

LNCaP [3] = test: Inhibition of BET bromodomain in human LNCaP cells assessed as suppression of PSA mRNA expression at 5 uM incubated for 48 hrs by SYBR green dye based qRT-PCR analysis; type: cell-based; how it was run: as §1
VCaP [4] = test: Inhibition of BET bromodomain in human VCaP cells assessed as suppression of PSA mRNA expression at 5 uM incubated for 48 hrs by SYBR green dye based qRT-PCR analysis; type: cell-based; how it was run: as §1
LNCaP [5] = test: Inhibition of BET bromodomain in human LNCaP cells assessed as suppression of TMPRSS2 mRNA expression at 5 uM incubated for 48 hrs by SYBR green dye based qRT-PCR analysis; type: cell-based; how it was run: as §1
VCaP [6] = test: Inhibition of BET bromodomain in human VCaP cells assessed as suppression of Myc mRNA expression at 5 uM incubated for 48 hrs by SYBR green dye based qRT-PCR analysis; type: cell-based; how it was run: as §1
LNCaP [7] = test: Inhibition of BET bromodomain in human LNCaP cells assessed as suppression of Myc mRNA expression at 5 uM incubated for 48 hrs by SYBR green dye based qRT-PCR analysis; type: cell-based; how it was run: as §1
VCaP [8] = test: Inhibition of BET bromodomain in human VCaP cells assessed as suppression of AR-V7 mRNA expression at 5 uM incubated for 48 hrs by SYBR green dye based qRT-PCR analysis; type: cell-based; how it was run: as §1
22Rv1 [9] = test: Inhibition of BET bromodomain in human 22Rv1 cells assessed as suppression of full-length androgen receptor protein expression at 1 to 16 uM incubated for 48 hrs by western blot analysis; type: cell-based; settings: dose 1-16 µM
22Rv1 [10] = test: Inhibition of BET bromodomain in human 22Rv1 cells assessed as suppression of AR-V7 protein expression at 1 to 16 uM incubated for 48 hrs by western blot analysis; type: cell-based; settings: dose 1-16 µM
LNCaP [11] = test: Inhibition of BET bromodomain in human LNCaP cells transfected with Luc-tagged PSA and renilla luciferase assessed as reduction in PSA transcriptional activity measured after 24 hrs by dual luciferase reporter gene assay; type: cell-based; settings: dose 0.4-10 µM
How it was run: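 LNCaP cells transfected with a PSA-luc reporter plasmid, then treated with vehicle or compound at 0.4, 2.0 or 10.0 µM; PSA transcriptional activity read by luciferase; mean ± s.e.m., n = 3; two-tailed Student's t-test.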

[12] = Cmax in Sprague-Dawley rat at 2 mg/kg, iv by LC/MS analysis; type: ADME, organism-based; set-up: route intravenous, dose 2 mg/kg; settings: in vivo
How it was run: (§2)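 Sprague-Dawley rats dosed iv at 2 mg/kg (a separate oral arm received 10 mg/kg); plasma exposure parameters derived from the concentration–time profile.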

[13] = AUC in Sprague-Dawley rat at 2 mg/kg, iv by LC/MS analysis; type: ADME, organism-based; set-up: dose 2 mg/kg; settings: in vivo; how it was run: as §2
LNCaP C4-2B [14] = test: Antitumor activity against human LNCaP C4-2B cells xenografted in CB17/IcrHSD-Prkdc-SCID mouse assessed as tumor growth inhibition at 50 mg/kg, ip administered 5 times per week for 25 days by caliper analysis; type: functional; settings: 600 h, time 25 day, read-out: TGI
How it was run: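 C4-2B cells xenografted in mice; once tumours reached about 100 mm3, mice were randomized and given vehicle or compound at 50 mg/kg i.p. five times per week for 25 days; tumour volume (mean ± s.e.m.) and body weight tracked.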

[15] = Toxicity in CB17/IcrHSD-Prkdc-SCID mouse xenografted with human LNCaP C4-2B cells assessed as effect on body weight at 50 mg/kg, ip administered 5 times per week for 25 days; type: organism-based; settings: in vivo, 600 h, time 25 day
How it was run: (§3)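 C4-2B xenograft mice randomized once tumors reached about 100 mm3. Vehicle or compound given i.p. at 50 mg/kg, five times per week, over a 25-day treatment period. Tolerability judged from body weight, tracked across treatment days, and from general behaviour.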

[16] = Toxicity in CB17/IcrHSD-Prkdc-SCID mouse xenografted with human LNCaP C4-2B cells assessed as effect on animal behaviour at 50 mg/kg, ip administered 5 times per week for 25 days; type: organism-based; settings: in vivo, 600 h, time 25 day; how it was run: as §3

Row | IC50 (DU-145) | IC50 (PC-3) | IC50 (MV4-11) | IC50 (HT-29) | IC50 (A549) | Cmax [12] | SMILES | IC50 (Hs-578T) | IC50 (HFL1) | inhibition (LNCaP C4-2B [1]) | inhibition (CWR22R) | inhibition (VCaP [2]) | inhibition (LNCaP [3]) | inhibition (VCaP [4]) | inhibition (LNCaP [5]) | inhibition (VCaP [6]) | inhibition (LNCaP [7]) | inhibition (VCaP [8]) | inhibition (22Rv1 [9]) | inhibition (22Rv1 [10]) | inhibition (LNCaP [11]) | further results
1 | > 6000 nM | > 3000 nM | 400 nM | 400 nM | > 5000 nM | 1390 ng/mL | COc1cc2onc(C)c2cc1NS(=O)(=O)c1cc(Br)ccc1OC | 1000 nM | 18200 nM | Dose-dependent effect | Dose-dependent effect | Active | Active | Active | Active | Active | Active | Active | Active | Active | Dose-dependent effect | AUC [13]: 1170 ng·h/mL; inhibition in vivo at 50 mg/kg (LNCaP C4-2B [14]): 70%; Activity [15]: Non-Toxic; Activity [16]: Non-Toxic
2 | > 6000 nM | > 3000 nM | 400 nM | 400 nM | 2500 nM | 807 ng/mL | Cc1noc2ccc(-c3nc4ccc(N5CCOC[C@@H]5C)cc4n3CC3CCCCC3)cc12 | 1000 nM | 15900 nM | Dose-dependent effect | Dose-dependent effect | Active | Active | Active | Active | Active | Active | Active | Active | Active | Dose-dependent effect | AUC [13]: 881 ng·h/mL; inhibition in vivo at 50 mg/kg (LNCaP C4-2B [14]): 51%; Activity [15]: Non-Toxic; Activity [16]: Non-Toxic

Reference: ChEMBL document CHEMBL4765238, “Structure-Based Discovery and Optimization of Benzo[ d]isoxazole Derivatives as Potent and Selective BET Inhibitors for Potential Treatment of Castration-Resistant Prostate Cancer (CRPC)” (J Med Chem, 2018)
